Activity calls are given as the source filed them. The calls are words filed in the database; no cut-off is given here.
Key:
[1] = target: T1, Isocitrate dehydrogenase [NADP] cytoplasmic (Homo sapiens, UniProt O75874); test: Inhibition of N-terminal 6-His-tagged wild type IDH1 (unknown origin) expressed in Escherichia coli BL21 cells using alpha-KG as substrate in presence of NADPH incubated for 40 mins by fluorescence assay
[2] = target: T2, Isocitrate dehydrogenase [NADP] cytoplasmic (Homo sapiens, UniProt O75874, R132C); test: Inhibition of N-terminal 6-His-tagged IDH1 R132C mutant (unknown origin) expressed in Escherichia coli BL21 cells using alpha-KG as substrate in presence of NADPH incubated for 40 mins by fluorescence assay
T2 sequence (O75874 2-414 R132C limits assumed): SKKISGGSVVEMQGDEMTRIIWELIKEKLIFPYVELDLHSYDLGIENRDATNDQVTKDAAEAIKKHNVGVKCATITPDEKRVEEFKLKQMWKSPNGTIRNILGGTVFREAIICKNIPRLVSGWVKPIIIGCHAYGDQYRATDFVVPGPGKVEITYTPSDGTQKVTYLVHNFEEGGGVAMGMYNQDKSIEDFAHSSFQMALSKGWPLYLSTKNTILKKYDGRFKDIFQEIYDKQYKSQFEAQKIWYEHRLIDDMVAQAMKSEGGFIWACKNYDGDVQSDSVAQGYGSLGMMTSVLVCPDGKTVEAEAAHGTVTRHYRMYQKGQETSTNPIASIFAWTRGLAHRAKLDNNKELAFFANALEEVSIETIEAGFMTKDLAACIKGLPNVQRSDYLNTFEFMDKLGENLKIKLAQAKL
Summary of the method: (§1)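 His-tagged-free description: E. coli BL21 expressed, affinity-purified enzyme, 100 nmol/L R132H or 20 nmol/L R132C. Remaining NADPH was read by fluorescence (ex 355/em 460 nm). Dose-response started at 50 µmol/L, seven dilution steps. IC50 is the mean of three determinations.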

[3] = target: T3, Isocitrate dehydrogenase [NADP] cytoplasmic (Homo sapiens, UniProt O75874, R132H); test: Inhibition of N-terminal 6-His-tagged IDH1 R132H mutant (unknown origin) expressed in Escherichia coli BL21 cells using alpha-KG as substrate in presence of NADPH incubated for 40 mins by fluorescence assay; summary of the method: as §1
T3 sequence (O75874 2-414 R132H limits assumed): as the sequence (O75874 2-414 R132C limits assumed) above, with C131H counted along it

[4] = target: T1, Isocitrate dehydrogenase [NADP] cytoplasmic; test: Binding affinity to N-terminal 6-His-tagged wild type IDH1 (unknown origin) expressed in BL21 cells assessed as equilibrium dissociation constant by SPR assay
Summary of the method: (§2)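 Assay ran on a Biacore T200 at 25 °C in HBS (10 mmol/L HEPES pH 7.4, 150 mmol/L NaCl, 0.1% DMSO). Bacterially expressed, affinity-purified protein was diluted in 10 mmol/L sodium acetate and amine-coupled to a CM5 chip. Analyte ranged 25–0.78 µmol/L for R132H/C and 50–1.56 µmol/L for WT, flowed at 30 µL/min. Association 120 s, dissociation 150 s. KD from a steady-state model.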

[5] = target: T2, Isocitrate dehydrogenase [NADP] cytoplasmic; test: Binding affinity to N-terminal 6-His-tagged IDH1 R132C mutant (unknown origin) expressed in BL21 cells assessed as equilibrium dissociation constant by SPR assay; summary of the method: as §2
[6] = target: T3, Isocitrate dehydrogenase [NADP] cytoplasmic; test: Binding affinity to N-terminal 6-His-tagged IDH1 R132H mutant (unknown origin) expressed in BL21 cells assessed as equilibrium dissociation constant by SPR assay; summary of the method: as §2
HT-1080 = test: Antiproliferation activity against human HT1080 cells assessed as reduction in cell viability after 72 hrs by Cell Titer-Glo luminescent assay; settings: HT-1080, 72 h
U-87 MG = test: Antiproliferation activity against human U87MG cells assessed as reduction in cell viability after 72 hrs by Cell Titer-Glo luminescent assay; assay type: functional, cell-based, U-87MG ATCC
Summary of the method: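 HT1080 (endogenous IDH1-R132C) and U-87 MG cells kept in DMEM with 10% FBS and 1% penicillin/streptomycin at 37 °C, 5% CO2. Cells were seeded in 96-well plates and, after attachment, exposed to a concentration range for 72 h in triplicate with matched DMSO control. Viable fraction was read by CellTiter-Glo luminescence. IC50 came from a nonlinear curve fit.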

[7] = Selectivity ratio of IC50 for human HT1080 cells to IC50 for human U87MG cells; assay type: functional
[8] = tested on: Isocitrate dehydrogenase [NADP] cytoplasmic (Homo sapiens), O75874 [R132C]; test: Inhibition of IDH1 R132C mutant in human HT1080 cells assessed as induction of differentiation by measuring decrease in SOX2 mRNA expression at 1 umol/L after 6 days by qRT-PCR analysis; assay type: cell-based
Sequence of Isocitrate dehydrogenase [NADP] cytoplasmic (Homo sapiens), O75874 [R132C] (O75874 whole entry R132C): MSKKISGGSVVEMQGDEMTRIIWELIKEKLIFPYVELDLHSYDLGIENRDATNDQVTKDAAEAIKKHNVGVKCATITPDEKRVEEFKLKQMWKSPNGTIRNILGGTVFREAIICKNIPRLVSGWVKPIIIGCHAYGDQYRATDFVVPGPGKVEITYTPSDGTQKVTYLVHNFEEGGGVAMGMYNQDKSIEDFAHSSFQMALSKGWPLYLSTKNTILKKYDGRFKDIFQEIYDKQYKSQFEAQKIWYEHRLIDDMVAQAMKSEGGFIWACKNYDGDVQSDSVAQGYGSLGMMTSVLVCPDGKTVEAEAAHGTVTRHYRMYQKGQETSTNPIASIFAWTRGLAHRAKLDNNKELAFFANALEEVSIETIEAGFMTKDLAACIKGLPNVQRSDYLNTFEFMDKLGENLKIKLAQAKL
Summary of the method: (§3)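 HT1080 cells in 6-well plates were exposed to 1 µmol/L compound or DMSO for 6 days. RNA was extracted with Trizol, reverse transcribed, and SOX2 and GFAP expression measured by SYBR Green real-time PCR. Values are mean ±SD of three replicates.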

[9] = tested on: Isocitrate dehydrogenase [NADP] cytoplasmic (Homo sapiens), O75874 [R132C]; test: Inhibition of IDH1 R132C mutant in human HT1080 cells assessed as induction of differentiation by measuring increase in GFAP mRNA expression at 1 umol/L after 6 days by qRT-PCR analysis; assay type: cell-based; summary of the method: as §3
[10] = tested on: Isocitrate dehydrogenase [NADP] cytoplasmic (Homo sapiens), O75874 [R132C]; test: Inhibition of IDH1 R132C mutant in human HT1080 cells assessed as induction of differentiation by measuring increase in GFAP protein expression after at 0.125 to 1 umol/L 6 days by Western blot analysis; assay type: cell-based
Summary of the method: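 HT1080 cells in 6-well plates received indicated concentrations or DMSO for 6 days after attachment. BCA-quantified lysates were resolved on 12% SDS-PAGE and transferred to nitrocellulose. Membranes were blocked in 5% milk, probed overnight at 4 °C with anti-GFAP and anti-GAPDH, then with HRP secondary for 2 h, and detected by ECL.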

T1 sequence (O75874 whole entry): as the sequence (O75874 whole entry R132C) above, with C132R counted along it

SMILES | IC50 [1] | IC50 [2] | IC50 [3] | also measured
CC(C)(C)c1cc(C(c2ccccn2)N2CCOCC2)cc(C(C)(C)C)c1O (stereo not drawn) | 43.7 µM | 2.7 µM | 0.41 µM | Kd [4]: > 50 µM; Kd [5]: 0.72 µM; Kd [6]: 3.8 µM; IC50 (HT-1080): 5 µM; IC50 (U-87 MG): 48.7 µM; Ratio IC50 [7]: 10; inhibition [8]: Active; inhibition [9]: Active; inhibition [10]: Active
Cc1cccnc1C(c1cc(C(C)(C)C)c(O)c(C(C)(C)C)c1)N1CCOCC1 (stereo not drawn) | 0.8 µM | 4.7 µM | 20 µM | 
CC(C)(C)c1cc(C(c2ccccn2)N2CCOCC2)cc(C(C)(C)C)c1 (stereo not drawn) | > 50 µM | > 50 µM | > 50 µM | 
CC(C)(C)c1cc(C(c2cccc(F)c2)N2CCOCC2)cc(C(C)(C)C)c1O (stereo not drawn) | > 50 µM | > 50 µM | > 50 µM | 
Cc1cccc(C(c2cc(C(C)(C)C)c(O)c(C(C)(C)C)c2)N2CCOCC2)n1 (stereo not drawn) | > 50 µM | > 50 µM | > 50 µM | 
CC(C)(C)c1cc(C(c2ccccn2)N2CCN(c3ccccc3)CC2)cc(C(C)(C)C)c1O (stereo not drawn) | > 50 µM | > 50 µM | > 50 µM | 
CC(C)(C)c1cc(C(SC2CCCCC2)c2ccccn2)cc(C(C)(C)C)c1O (stereo not drawn) | > 50 µM | > 50 µM | > 50 µM | 
CC(C)(C)c1cc(C(OC2CCCCC2)c2ccccn2)cc(C(C)(C)C)c1O (stereo not drawn) | > 50 µM | > 50 µM | > 50 µM | 
CN1CCN(C(c2cc(C(C)(C)C)cc(C(C)(C)C)c2)c2ccccn2)CC1 (stereo not drawn) | > 50 µM | > 50 µM | > 50 µM | 
Cc1ccccc1C(C(=O)NC1CCCCC1)N(C(=O)Cn1ccnc1C)c1cccc(F)c1 (stereo not drawn) |  |  | 0.082 µM | 

Second part, led by results:

IC50 [1] | IC50 [2] | IC50 [3] | SMILES | also measured
31 µM | 18 µM | > 50 µM | CC(C)(C)c1cc(C(c2ccccn2)N2CCN(CC3CC3)CC2)cc(C(C)(C)C)c1O (stereo not drawn) | 
3 µM | 7 µM | 4.76 µM | CC(C)N1CCN(C(c2cc(C(C)(C)C)c(O)c(C(C)(C)C)c2)c2ccccn2)CC1 (stereo not drawn) | 
12.8 µM | 9 µM | > 50 µM | CCCCN1CCN(C(c2cc(C(C)(C)C)c(O)c(C(C)(C)C)c2)c2ccccn2)CC1 (stereo not drawn) | 
> 50 µM | > 50 µM | > 50 µM | CC(C)(C)c1cc(C(c2ccccn2)N2CCN(C3CCCCC3)CC2)cc(C(C)(C)C)c1O (stereo not drawn) | 
6.4 µM | 4.8 µM | 12 µM | CCN1CCN(C(c2cc(C(C)(C)C)c(O)c(C(C)(C)C)c2)c2ccccn2)CC1 (stereo not drawn) | 
50 µM | 4.9 µM | 3 µM | CN1CCN(C(c2cc(C(C)(C)C)c(O)c(C(C)(C)C)c2)c2ccccn2)CC1 (stereo not drawn) | 
8.5 µM | 9 µM | > 50 µM | CC(C)(C)c1cc(C(c2ccccn2)N2CCN(C(C)(C)C)CC2)cc(C(C)(C)C)c1O (stereo not drawn) | 

— ChEMBL document CHEMBL4387756, “Discovery of DC_H31 as potential mutant IDH1 inhibitor through NADPH-based high throughput screening” (Bioorg Med Chem, 2019)
